System: MS2 coat protein
Test: apparent Kd, MS2 coat protein; higher = weaker binding; RNA-MaP array; FMN 200 µM where present
Procedure, shortened: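 The apparent Kd is the median of filtered binding-curve fits, one per cluster, to green signal normalised to red-channel RNA signal and control-cluster median Fmax. The clusters were on Illumina sequencing chips, and stalled E. coli RNA polymerase had transcribed the designs on them. Titration used SNAP-549-labelled MS2 coat protein from 0.7 or 1.5 nM, doubling to 3 µM, without and then with constant ligand, in 100 mM Tris-HCl pH 7.5, 80 mM KCl, 4 mM MgCl2, BSA, DTT, yeast tRNA and Tween-20.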

[1] = designed as: OFF switch for flavin mononucleotide, no ligand
[2] = ligand present: flavin mononucleotide, designed as: OFF switch for flavin mononucleotide
[3] = designed as: ON switch for flavin mononucleotide, no ligand
[4] = ligand present: flavin mononucleotide, designed as: ON switch for flavin mononucleotide

Question: Which results are given for “UGUGGGUCAGGAUAUUCUAUUUAUUACAUGAGGAUCACCCAUGUGAAUGGACAAGGGUGUGAAGAAGGGACUUGUG”?
Answer: apparent Kd [1]: 876 nM; apparent Kd [2]: 495 nM

Question: Which results are given for “UGUCCAUAGCAGAAGGACAUGAGGAUCACCCAUGUAAUCAUACAAAUAAAUGUAGGAUAUGCUAUGGACUAAGAGCGAAAGCUC”?
Answer: apparent Kd [1]: 6.24 nM; apparent Kd [2]: 7.26 nM

Question: For “CUUUUGUGAGGAUAUUAGUAGUAAAUAAAUAAAAUUAUUACUGAGAAGGUACAUGAGGAUCACCCAUGUUCCUC”, which “apparent Kd” value [1] is on record?
Answer: Its value is 18.3 nM.

Question: What about the “apparent Kd” value [2] of the same sequence?
Answer: The value was 25.5 nM.

Question: With “AUGGAUAUCACAGGAUAUGCUAUGGAUACCAUAGCAGAAGGGUGAUCCAUCCUAUGUGAGCACAUGAGGAUCACCCAUGUGUCC” as the sequence, how does the “apparent Kd” value [3] read?
Answer: The value was 123 nM.

Question: And the “apparent Kd” value [4]?
Answer: The value was 23.1 nM.

Question: For “AUGUUACAUGAGGAUCACCCAUGUGAGGAUAUGUGUAUCCCUAAAAAAGUGUGGGACCAUAGAAGGUACUUGGA”, which “apparent Kd” value [1] is on record?
Answer: Its value is 59.2 nM.

Question: And the “apparent Kd” value [2]?
Answer: The value was 58.6 nM.

Question: For “AAGAAGGCAGGAUAUACAAAAUAAAAGAAAAGAAAGAAAGAACAUGAGGAUCACCCAUGUAGAAGGGUCAAGAA”, which “apparent Kd” value [1] is on record?
Answer: The value was 59.3 nM.

Question: What about the “apparent Kd” value [2] of the same sequence?
Answer: Its value is 66.1 nM.

Question: With “UGAGCCUCGUGAGGAUAUACAUGAGGAUCACCCAUGUAAUAAAGUGAACGGAGGUAACUCCGAAUGUAGAAGGCACGAGGCUCA” as the sequence, how does the “apparent Kd” value [1] read?
Answer: The value was 38 nM.

Question: And the “apparent Kd” value [2]?
Answer: The value was 306 nM.

Question: For “ACUAUACGAGGAUAUGCUGUCAGUACUCAGAGGUUAGUGUGACAUGAGGAUCACCCAUGUAGAAGGCGUUUACU”, which “apparent Kd” value [1] is on record?
Answer: The value was 40.8 nM.

Question: And the “apparent Kd” value [2]?
Answer: The value was 34 nM.

Question: “UCAGUAGAGUCAGGAUAUACGAAAGUAGAUCCUUACAUGAGGAUCACCCAUGUAGAAGGGACUCUACUGUAAGUCGGAAACGAC” was tested. Which “apparent Kd” value [1] did it give?
Answer: The value was 14.1 nM.

Question: And the “apparent Kd” value [2]?
Answer: The value was 69.1 nM.

Question: Which results are given for “UCAUAAAAGAUCCUAUUUAUCUACAUGAGGAUCACCCAUGUGCAGGAUAUGCUAUAUUUAAUAAAGCAGAAGGGCAAUAACCGC”?
Answer: apparent Kd [1]: 127 nM; apparent Kd [2]: 309 nM

Question: For “AGUGCGUAUGUGAGGAUAUGCUGGUCCUUGGAUCGGCAGAAGGCACAUGAGGAUCACCCAUGUGGUGUCGUACC”, which “apparent Kd” value [1] is on record?
Answer: Its value is 244 nM.

Question: And the “apparent Kd” value [2]?
Answer: Its value is 34 nM.

Question: Which “apparent Kd” value [1] does the source give for “UAAAAUUUAUGAUAUUAUGACAGUAGAAGGCUAUACAUGUUGAUACAUGAGGAUCACCCAUGUAUAGAGGAUAUAUACAUUUAU” here?
Answer: Its value is 845 nM.

Question: What about the “apparent Kd” value [2] of the same sequence?
Answer: Its value is 832 nM.

Question: Which “apparent Kd” value [3] does the source give for “AUUUUAAUGUCAGGAUAUAUUAGUUUUUACAUAGUAGAAGGGAUAAUUAUACUCAUGUACAUGAGGAUCACCCAUGUUAAAUAU” here?
Answer: The value was 139 nM.

Question: And the “apparent Kd” value [4]?
Answer: Its value is 44.5 nM.

Question: For “AAGUAGGUAGGAUAUGCAUAGAUAUACAUUCAUGUGGAUUUACAUGAGGAUCACCCAUGUAGAAGGACCUAAUA”, which “apparent Kd” value [1] is on record?
Answer: The value was 37.5 nM.

Question: What about the “apparent Kd” value [2] of the same sequence?
Answer: Its value is 136 nM.

Question: Which results are given for “AACAUGAGGAUCACCCAUGUCCCACCAGAAGGCUGGCGGCCACGGUAACGGCCGUGGCAAAUAACAGAGGAUAUGGUGAAUGCA”?
Answer: apparent Kd [3]: 66.3 nM; apparent Kd [4]: 17.9 nM

Question: How did the “apparent Kd” value [1] turn out when “UAUUAAAACGAGAAGGGAGUACAUGAGGAUCACCCAUGUGCCUCAUAAUACUCAGGAUAUCGUGAUUGGGUCACCAGCUGGGUG” was run?
Answer: Its value is 509 nM.

Question: What about the “apparent Kd” value [2] of the same sequence?
Answer: The value was 29.3 nM.

Question: What does the source list for “AGAAACUACGAGAAGGACAUGAGAACCUUCAUUUACAUGAGGAUCACCCAUGUAGGAUAUCGUAGUUUCAGGAUCGUGAGAUCA”?
Answer: apparent Kd [1]: 45.6 nM; apparent Kd [2]: 232 nM

Question: What does the source list for “CGCAACUCAGAUCUUUUUAACAUGAGGAUCACCCAUGUAUUGAGAAGGAGGAAGAAGAGAGAUUCCUAGGAUAUCAGAGUUGCG”?
Answer: apparent Kd [1]: 5.4 nM; apparent Kd [2]: 6.14 nM

Question: With “AACCUAUUACAGAAGGCCAGCUACAUGAGGAUCACCCAUGUCGAGUCAUGGAGGAUAUGUAGUAAUUUACUCACAGAUGAGUGA” as the sequence, how does the “apparent Kd” value [3] read?
Answer: The value was 22.9 nM.

Question: And the “apparent Kd” value [4]?
Answer: The value was 5.07 nM.

Question: Which “apparent Kd” value [1] does the source give for “CCACGACAUGAGGAUCACCCAUGUCAGGAUAUCCCUCAUUGUAUGAAAAUACAAUGAGGGAGAAGGGACGUGAC” here?
Answer: Its value is 33.8 nM.

Question: And the “apparent Kd” value [2]?
Answer: The value was 31.6 nM.

Question: With “AUAUUGUGAGGAUAUGAACUUUGUAUCGAAAGAUACUAAGUUCAGAAGGCACAUGAGGAUCACCCAUGUUUCUC” as the sequence, how does the “apparent Kd” value [1] read?
Answer: Its value is 82.2 nM.

Question: What about the “apparent Kd” value [2] of the same sequence?
Answer: The value was 1130 nM.

Question: Which “apparent Kd” value [1] does the source give for “ACCUCACAUGAGGAUCACCCAUGUCAGGAUAUCUGAUGUAGUCGCGUUCCCGACGCUAAGAGAAGGGACGUUGA” here?
Answer: Its value is 40.4 nM.

Question: What about the “apparent Kd” value [2] of the same sequence?
Answer: The value was 35.1 nM.

Question: “CAGAAACAUGAGGAUCACCCAUGUGAGGAUAUGCGUACGUUGUCCGUAGGCGACGUGCGCAGAAGGCACAAAGG” was tested. Which “apparent Kd” value [1] did it give?
Answer: The value was 132 nM.

Question: What about the “apparent Kd” value [2] of the same sequence?
Answer: The value was 256 nM.

Question: Which “apparent Kd” value [3] does the source give for “AAAACAGAUGGAGGAUAUAGUGUAUGGGCCGUAACGGGAGUAUCGCGCAGACUAGAAGGCCAUUUACAUGAGGAUCACCCAUGU” here?
Answer: Its value is 164 nM.

Question: What about the “apparent Kd” value [4] of the same sequence?
Answer: Its value is 56.5 nM.

Question: How did the “apparent Kd” value [3] turn out when “GGGUACAUCGGAGGAUAUCAUGUAAAUACAUGAGGAUCACCCAUGUCGAUCGAGACAUCGGAGAUUGAGAAGGCCGAUGUACCG” was run?
Answer: The value was 163 nM.

Question: And the “apparent Kd” value [4]?
Answer: Its value is 286 nM.

Question: Which “apparent Kd” value [3] does the source give for “GAGUGGCGAUUAGGAUAUACAGUGAUAAUGAUAGUAGAAGGAAUUGACAUGAGGAUCACCCAUGUAGGACUAAUCCAGAGAGAG” here?
Answer: The value was 96.1 nM.

Question: And the “apparent Kd” value [4]?
Answer: The value was 84.9 nM.

Question: “GACAGCUCGUGAGGAUAUACAACACUGCUUCGGCAGUGUAUUAAGAUCACAUGAGGAUCACCCAUGUAGAAGGCACGAGCUGAU” was tested. Which “apparent Kd” value [1] did it give?
Answer: The value was 13.5 nM.

Question: What about the “apparent Kd” value [2] of the same sequence?
Answer: The value was 319 nM.

Question: Which “apparent Kd” value [1] does the source give for “CGUCAUUACUCAGGAUAUGCACCAUACUUGAGGGCAGAAGGGAGUACAUGAGGAUCACCCAUGUACUAUGGGCGCCUAAGAGGU” here?
Answer: Its value is 8.26 nM.

Question: And the “apparent Kd” value [2]?
Answer: Its value is 45.1 nM.

Question: With “AAGAAGGACGCAGGAUAUCCAGGACCUCCCGCAGGAGAAGGGCGAGACACGUGGAUCACCCAGACAUGAGGAUCACCCAUGUAG” as the sequence, how does the “apparent Kd” value [1] read?
Answer: The value was 15.6 nM.

Question: What about the “apparent Kd” value [2] of the same sequence?
Answer: The value was 14.2 nM.

Question: For “GGAGCCGGUACUGAGGAUAUUCAUAUUAAAACAUGAGGAUCACCCAUGUAGGCCAGAAGGCCUUGGGAGAAGGCAGGCCAGCUCG”, which “apparent Kd” value [3] is on record?
Answer: The value was 378 nM.

Question: What about the “apparent Kd” value [4] of the same sequence?
Answer: Its value is 31.4 nM.

Question: Which results are given for “CCUUUUGUAUAAGGAUAUGUAACAAGGUAUAGAUUGGUAGGAUUUGUGCUUACAGAAGGUAUACAUGAGGAUCACCCAUGUCGA”?
Answer: apparent Kd [1]: 23.1 nM; apparent Kd [2]: 59.5 nM

Question: “GAGUACUGAGGAUAUACAUGAGGAUCACCCAUGUGUUCCAACUAGGAAUCUAGAAUAUGUAGAAGGCAGUACUG” was tested. Which “apparent Kd” value [1] did it give?
Answer: The value was 223 nM.

Question: And the “apparent Kd” value [2]?
Answer: The value was 211 nM.

Question: For “UUGCCUCAGAACAUGAGGAUCACCCAUGUGCUGCGGGCAACGUAGGAUAUGAUGGUUCGAUACCAUCAGAAGGAUGAUGGUACC”, which “apparent Kd” value [3] is on record?
Answer: Its value is 5.42 nM.

Question: And the “apparent Kd” value [4]?
Answer: Its value is 5.22 nM.

Question: Which “apparent Kd” value [3] does the source give for “UGUUGUAUUACAGGAUAUCUAUUAGUUUUAUUUAGAGAAGGGUAUUCACAUGAGGAUCACCCAUGUAUAUACGAGGAAGUUGUG” here?
Answer: The value was 57.8 nM.

Question: What about the “apparent Kd” value [4] of the same sequence?
Answer: Its value is 60.3 nM.

Question: “UGGUACUAGGGAGGAUAUGGGAAGACACAUGAGGAUCACCCAUGUUUAAGAAUGCCGAGAGGCAACUAGAAGGCCCUAGUACCU” was tested. Which “apparent Kd” value [3] did it give?
Answer: The value was 71.9 nM.

Question: What about the “apparent Kd” value [4] of the same sequence?
Answer: The value was 7.95 nM.

Question: How did the “apparent Kd” value [1] turn out when “UAAUUGUGAGGAUAUUCGUAGUUCUCGGAGACGAGAAUUACGGAGAAGGCACAUGAGGAUCACCCAUGUUCCUU” was run?
Answer: Its value is 18.3 nM.

Question: What about the “apparent Kd” value [2] of the same sequence?
Answer: Its value is 96.1 nM.

Reference: the EternaBench riboswitch data
